{"source": "ChEMBL document CHEMBL4411270", "about": "“Discovery of Nonquinone Substrates for NAD(P)H: Quinone Oxidoreductase 1 (NQO1) as Effective Intracellular ROS Generators for the Treatment of Drug-Resistant Non-Small-Cell Lung Cancer” (J Med Chem, 2018)", "key": {"[1]": {"target": "NAD(P)H dehydrogenase [quinone] 1 (Homo sapiens) (UniProt P15559)", "sequence (P15559 whole entry)": "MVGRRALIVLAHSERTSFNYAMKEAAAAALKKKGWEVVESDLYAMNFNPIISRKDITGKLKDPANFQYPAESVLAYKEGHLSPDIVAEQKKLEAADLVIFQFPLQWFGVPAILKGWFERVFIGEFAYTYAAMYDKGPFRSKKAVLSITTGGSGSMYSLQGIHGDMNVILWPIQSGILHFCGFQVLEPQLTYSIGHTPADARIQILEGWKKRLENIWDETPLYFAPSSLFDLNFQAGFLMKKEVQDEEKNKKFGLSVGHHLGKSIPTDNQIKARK", "assay": "Substrate activity at recombinant human NQO1 assessed as induction of ROS generation at 1 to 10 uM treated post DIC addition and measured after 3 hrs by DCF-DA staining based fluorescence laser scanning confocal microscopic analysis", "method_in_brief": "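A549/Taxol cells seeded at 1 x 10^6 per well, grown 24 h, treated with compound at 1 and 10 µM for 3 h (± pretreatment with 50 µM DIC or 10 mM NAC), loaded with 10 µM DCFH-DA 30 min at 37 °C, fixed in 4% formaldehyde 20 min, PBS washed, imaged by laser scanning confocal microscopy.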"}, "[2]": {"target": "NAD(P)H dehydrogenase [quinone] 1 (Homo sapiens) (UniProt P15559)", "assay": "Substrate activity at recombinant human NQO1 assessed as ROS generation by measuring umol of cytochrome c utilized per umol of enzyme at 10 uM co-incubated with DIC measured at 2 secs interval for 5 mins in presence of NADPH"}, "[3]": {"target": "NAD(P)H dehydrogenase [quinone] 1 (Homo sapiens) (UniProt P15559)", "assay": "Substrate activity at recombinant human NQO1 assessed as induction of DNA damage at 10 uM treated post DIC addition and measured after 2 hrs by propidium iodide staining based laser scanning confocal microscopic analysis", "method_in_brief": "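Comet assay in A549/Taxol cells exposed 2 h to compound (10 µM) or 2 mM H2O2, with or without DIC or NAC pretreatment; comet tail lengths measured in arbitrary units.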"}, "[4]": {"tested_on": "A549/TR", "assay": "Induction of apoptosis in human A549/TR cells expressing NQO1 assessed as viable cells at 1 uM after 24 hrs by Annexin V-FITC/propidium iodide based flow cytometric analysis (reference value: 93.16%)", "format": "functional", "settings": "read-out: Activity", "method_in_brief": "(§1)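 A549/Taxol cells exposed 24 h to 1, 5 or 10 µM. The 10 µM arms included pretreatment with 50 µM dicoumarol or 10 mM N-acetylcysteine. Cells stained with Annexin V-FITC and propidium iodide, and populations quantified by flow cytometry.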"}, "[5]": {"tested_on": "A549/TR", "assay": "Induction of apoptosis in human A549/TR cells expressing NQO1 assessed as early apoptotic cells at 5 uM after 24 hrs by Annexin V-FITC/propidium iodide based flow cytometric analysis (reference value: 0.43%)", "format": "functional", "method_in_brief": "as §1"}, "[6]": {"tested_on": "A549/TR", "assay": "Induction of apoptosis in human A549/TR cells expressing NQO1 assessed as late apoptotic cells at 5 uM after 24 hrs by Annexin V-FITC/propidium iodide based flow cytometric analysis (reference value: 2.49%)", "format": "functional", "method_in_brief": "as §1"}, "[7]": {"tested_on": "A549/TR", "assay": "Induction of apoptosis in human A549/TR cells expressing NQO1 assessed as viable cells at 5 uM after 24 hrs by Annexin V-FITC/propidium iodide based flow cytometric analysis (reference value: 93.16%)", "format": "functional", "settings": "read-out: Activity"}, "[8]": {"tested_on": "A549/TR", "assay": "Induction of apoptosis in human A549/TR cells expressing NQO1 assessed as late apoptotic cells at 10 uM after 24 hrs by Annexin V-FITC/propidium iodide based flow cytometric analysis (reference value: 2.49%)", "format": "functional", "method_in_brief": "as §1"}, "[9]": {"tested_on": "A549/TR", "assay": "Induction of apoptosis in human A549/TR cells expressing NQO1 assessed as late apoptotic cells at 10 uM treated post NAC addition and measured after 24 hrs by Annexin V-FITC/propidium iodide based flow cytometric analysis (reference value: 2.49%)", "format": "functional", "method_in_brief": "as §1"}, "[10]": {"tested_on": "A549/TR", "assay": "Induction of apoptosis in human A549/TR cells expressing NQO1 assessed as increase in cleaved PARP level by Western blot analysis", "format": "functional, cell-based", "method_in_brief": "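A549/Taxol cells treated with graded concentrations up to 10 µM, with or without pretreatment with 50 µM dicoumarol or 10 mM N-acetylcysteine. Cells then harvested, washed in cold PBS and trypsinized. Lysates probed by Western blot for cleaved PARP and p53.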"}, "[11]": {"target": "NAD(P)H dehydrogenase [quinone] 1 (Homo sapiens) (UniProt P15559)", "assay": "Substrate activity at DIC pretreated recombinant human NQO1 assessed as reduction in PARP-1 hyperactivation by measuring PAR accumulation at 10 uM treated for 10 mins measured after 60 mins by western blot analysis", "method_in_brief": "(§2)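 A549/Taxol cells treated with compound at 10 µM, with or without 50 µM DIC or 10 mM NAC pretreatment, harvested at indicated times; PAR formation by Western blot, plus intracellular ATP and NAD+ levels.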"}, "[12]": {"target": "NAD(P)H dehydrogenase [quinone] 1 (Homo sapiens) (UniProt P15559)", "assay": "Substrate activity at DIC pretreated recombinant human NQO1 assessed as reduction in PARP-1 hyperactivation by measuring depletion of ATP level at 10 uM measured up to 300 mins", "method_in_brief": "as §2"}, "[13]": {"target": "NAD(P)H dehydrogenase [quinone] 1 (Homo sapiens) (UniProt P15559)", "assay": "Substrate activity at NAC pretreated recombinant human NQO1 assessed as reduction in PARP-1 hyperactivation by measuring depletion of ATP level at 10 uM measured up to 300 mins", "method_in_brief": "as §2"}, "[14]": {"target": "NAD(P)H dehydrogenase [quinone] 1 (Homo sapiens) (UniProt P15559)", "assay": "Substrate activity at NAC pretreated recombinant human NQO1 assessed as reduction in PARP-1 hyperactivation by measuring depletion of NAD+ level at 10 uM measured up to 300 mins", "method_in_brief": "as §2"}, "[15]": {"target": "NAD(P)H dehydrogenase [quinone] 1 (Homo sapiens) (UniProt P15559)", "assay": "Substrate activity at recombinant human NQO1 assessed as reduction in PARP-1 hyperactivation by measuring depletion of ATP level at 10 uM measured up to 300 mins", "method_in_brief": "as §2"}, "[16]": {"tested_on": "A549/TR", "assay": "Antitumor activity against human A549/TR cells expressing NQO1 xenografted in nude mouse assessed as tumor volume at 30 m/kg, iv treated every other day for 3 weeks measured every day relative to control", "format": "functional", "method_in_brief": "(§3)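 A549/Taxol tumor-bearing nude mice dosed by tail-vein injection every other day for three weeks (15 or 30 mg/kg; Taxol reference 2 mg/kg; vehicle controls). Tumor volume followed over treatment, tumors weighed at end, body weight monitored. Tumor sections stained with H&E for necrosis and karyorrhexis.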"}, "[17]": {"tested_on": "A549/TR", "assay": "Antitumor activity against human A549/TR cells expressing NQO1 xenografted in nude mouse assessed as reduction in tumor weight at 30 m/kg, iv treated every other day for 3 weeks measured every day relative to control", "format": "functional", "design": "scale not given: the % may be the effect or the level left", "method_in_brief": "as §3"}, "[18]": {"assay": "Toxicity in nude mouse xenografted with human A549/TR cells expressing NQO1 at 15 to 30 mg/kg, iv treated every other day for 3 weeks measured every day", "format": "organism-based", "settings": "in vivo, 504 h", "method_in_brief": "(§4)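 A549/Taxol xenograft nude mice dosed by tail-vein injection at 15 or 30 mg/kg every other day for three weeks; saline vehicle group. Afterwards mice were euthanized, major organs H&E stained, and blood taken for biochemistry (TP, ALB, GLB, AST, BUN, LDH); tumor tissue assayed for ROS and GSH.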"}, "[19]": {"tested_on": "A549/TR", "assay": "Antitumor activity against human A549/TR cells expressing NQO1 xenografted in nude mouse assessed as increase in karyprrhexis at 15 to 30 mg/kg, iv treated every other day for 3 weeks by hematoxylin and eosin staining based optical microscopic analysis", "format": "functional, organism-based", "method_in_brief": "as §3"}, "[20]": {"assay": "Nephrotoxicity in nude mouse xenografted with human A549/TR cells expressing NQO1 at 15 to 30 mg/kg, iv treated every other day for 3 weeks by hematoxylin and eosin staining based optical microscopic analysis", "format": "toxicity, organism-based", "settings": "in vivo, 504 h", "method_in_brief": "as §4"}, "[21]": {"assay": "Hepatotoxicity in nude mouse xenografted with human A549/TR cells expressing NQO1 assessed as aspartate aminotransferase level at 15 to 30 mg/kg, iv treated every other day for 3 weeks by hematoxylin and eosin staining based optical microscopic analysis", "format": "toxicity, organism-based", "settings": "in vivo, 504 h", "method_in_brief": "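Nude mice bearing A549/Taxol xenografts given saline, 15 or 30 mg/kg by tail-vein injection every other day, or Taxol 2 mg/kg, for 3 weeks. Mice then euthanized. Major organs examined by H&E staining. Blood collected for biochemistry: TP, ALB, GLB, AST, BUN, LDH.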"}, "[22]": {"target": "NAD(P)H dehydrogenase [quinone] 1 (Homo sapiens) (UniProt P15559)", "assay": "Substrate activity at recombinant human NQO1 assessed as reduction in PARP-1 hyperactivation by measuring PAR accumulation at 10 uM after 60 mins by western blot analysis", "method_in_brief": "as §2"}, "[23]": {"target": "NAD(P)H dehydrogenase [quinone] 1 (Homo sapiens) (UniProt P15559)", "assay": "Substrate activity at recombinant human NQO1 assessed as reduction in PARP-1 hyperactivation by measuring PAR accumulation by western blot analysis", "method_in_brief": "as §2"}}, "note": "The source made the active and inactive calls. The rule behind the calls is not given here."}
{"smiles": "N#Cc1nc2c(nc1C#N)-c1cc(F)c(F)cc1C2=O", "values": [{"measurement": "Activity", "setting": "[1]", "result": "inactive"}, {"measurement": "Activity", "setting": "[2]", "result": "inactive"}, {"measurement": "Activity", "setting": "[3]", "result": "inactive"}, {"measurement": "viability at 1 µM", "setting": "[4]", "result": 64.6, "unit": "%"}, {"measurement": "Activity", "setting": "[5]", "result": 33.6, "unit": "%"}, {"measurement": "Activity", "setting": "[6]", "result": 9.28, "unit": "%"}, {"measurement": "viability at 5 µM", "setting": "[7]", "result": 49.7, "unit": "%"}, {"measurement": "Activity", "setting": "[8]", "result": 8.09, "unit": "%"}, {"measurement": "Activity", "setting": "[9]", "result": 2.11, "unit": "%"}, {"measurement": "Activity", "setting": "[10]", "result": "Dose-dependent effect"}, {"measurement": "Activity", "setting": "[11]", "result": "inactive"}, {"measurement": "Activity", "setting": "[12]", "result": "inactive"}, {"measurement": "Activity", "setting": "[13]", "result": "inactive"}, {"measurement": "Activity", "setting": "[14]", "result": "inactive"}, {"measurement": "Activity", "setting": "[15]", "result": "Active"}, {"measurement": "T/C", "setting": "[16]", "result": 25.9, "unit": "%"}, {"measurement": "Activity", "setting": "[17]", "result": 64.9, "unit": "%"}, {"measurement": "Activity", "setting": "[18]", "result": "Non-Toxic"}, {"measurement": "Activity", "setting": "[19]", "result": "Active"}, {"measurement": "Activity", "setting": "[20]", "result": "Non-Toxic"}, {"measurement": "Activity", "setting": "[21]", "result": "Non-Toxic"}, {"measurement": "Activity", "setting": "[22]", "result": "inactive"}, {"measurement": "Activity", "setting": "[23]", "result": "Dose-dependent effect"}]}
